Calb biofilm kill – mixture kills Candida albicans biofilm cells | C. albicans biofilm persisters + clotrimazole, fluorescence viability; primary screen in compound mixtures of four per well | inhibition, % at 7.6 µM | hit rate 0.02% among 120,000 | AID 1242;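 active means inhibition above 30.3% in the primary screen of four-compound pools, then above 30% when the compound was retested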;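 further: compounds exposed to preformed 24 h biofilms for 48 h; 0% = untreated biofilm control and 100% = clotrimazole plus chlorhexidine kill blank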
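Incubation: 24 h biofilm formation, then 48 h compound exposure, 37 °C | Material: C. albicans biofilms | Buffer or medium: RPMI/MOPS medium, pH 7.0 | Measured by: 2-h Alamar Blue fluorescence, 535/590 nm excitation/emission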
ROMK mod – modulates human ROMK potassium channel activity; Tet-inducible ROMK, thallium flux fluorescence; actives lie on both sides; B-score at 10 µM; hit rate 2% among 130,000; AID 1918;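 active means signal ratio slope over the read window, or its plate-corrected B-score, at least 3 SD from the plate mean, either direction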;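 further: B-score of the F/F0 ratio slope over 7 to 12 s after thallium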
Target sequence (P48048 whole entry, looked up): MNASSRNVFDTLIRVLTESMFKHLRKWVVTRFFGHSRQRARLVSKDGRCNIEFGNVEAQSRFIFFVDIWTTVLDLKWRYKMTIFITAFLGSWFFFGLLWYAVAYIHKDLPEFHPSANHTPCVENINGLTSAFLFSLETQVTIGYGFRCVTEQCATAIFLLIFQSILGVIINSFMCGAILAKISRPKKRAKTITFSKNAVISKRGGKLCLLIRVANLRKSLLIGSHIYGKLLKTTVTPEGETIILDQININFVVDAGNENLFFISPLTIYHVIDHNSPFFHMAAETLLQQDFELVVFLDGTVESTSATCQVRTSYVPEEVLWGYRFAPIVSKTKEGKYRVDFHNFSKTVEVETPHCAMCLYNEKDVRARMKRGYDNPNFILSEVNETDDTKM
ROMK hit retest – confirmation of human ROMK potassium channel modulators; shares compounds with ROMK mod; ROMK thallium flux, fluorescence ratio; active compounds read low; normalized thallium flux (F/F0 slope) at 10 µM; hit rate 54% among 3,000; AID 1917;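 active means Flux at 10 µM at least 3 SD below or above vehicle control mean in one or both replicates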
Active calls of the source: *; u = inconclusive; x = no result given; ! = not active in a repeat. Many of the other results were omitted from the sample, so hits are more common in it than they were.

SMILES	Calb biofilm kill	ROMK mod	ROMK hit retest
CCC(CC)C(=O)N1c2ccc(F)cc2CCC1C (configuration not stated)	x	0.43	x
O=C(CSc1ncccn1)NCc1cccs1	18	0.94	x
O=C(Cn1c(=O)oc2ccccc21)N1CCOCC1	7	0.56	x
CSc1nsc2nc(=O)c(/C=C3\C(C)=Nc4ccc(C)cc43)c(N)n12	18	0.51	x
Cc1ccc(C)c(S(=O)(=O)N/N=C/c2ccc(N3CCOCC3)cc2)c1	21	x	x
CC(C)CN(CC(C)C)C(=O)C12CCC(C)(C(=O)C1)C2(C)C (configuration not stated)	x	-0.037	x
COCCNC(=O)/C(C#N)=C/c1ccc(OC(=O)c2cccs2)c(OC)c1	5	-4.4*	0.044*
CC(C)Cc1cc(C(=O)N2CCN(C(c3ccccc3)c3ccccc3)CC2)no1	x	x	0.062*
Cc1ccccc1CN1CCc2c(OCC(=O)N3CCCc4ccccc43)cccc2C1=O	5	-0.99	0.08
O=C(COC(=O)CC1c2ccccc2CCN1S(=O)(=O)c1ccc(F)cc1)Nc1ccccc1 (configuration not stated)	10	-1.2	x
Cc1ccc(NNc2c(C)nc3ccccc3nc2=O)cc1	12	2.7*	0.11*
O=C(N/N=C/c1cn(-c2cccs2)nc1-c1ccccc1)c1ccc(O)cc1	16	-3.5*	0.059*
COC(=O)c1ccc(Oc2nc(NC(C)(C)C)nc(N3CCOCC3)n2)cc1	5	0.3	x
Cc1ccc2[nH]c3c(N4CCCCCC4)ncnc3c2c1	x	-4*	0.058*
O=C1OCc2cccc([N+](=O)[O-])c21	17	0.0037	x
O=C(CCCSc1ccccc1)Nc1nc(-c2ccco2)c(-c2ccco2)s1	18	-0.73	x
COC(=O)C1=C(N)OC2=C(C(=O)CC(C)(C)C2)C1c1cccnc1 (configuration not stated)	x	4*	0.072
Cn1nccc1NC(=O)COCC(=O)O	6	x	x
COc1ccccc1/C=N/NC(=O)CC(=O)Nc1ccc(Cl)c(Cl)c1	x	-3.8*	0.087
CC(C)CCSc1nc2c(c(=O)[nH]c(=O)n2C)n1CCCc1ccccc1	x	x	0.072
Cc1ccc(S(=O)(=O)NCC(=O)OCC(=O)NCc2ccc(F)cc2)cc1	11	-0.096	x
COc1ccc([N+](=O)[O-])cc1NC(=O)C(C)Sc1nc(-c2ccccc2)cs1 (configuration not stated)	11	x	x
O=C(Nc1nc2cc3c(cc2s1)OCO3)C1=COCCO1	12	2.5*	0.08
COc1cccc(-c2nnc(NC(C)=O)o2)c1	19	x	x
CCOC(=O)c1sc(NC(=O)CSc2n[nH]c(-c3ccccc3)n2)c(C#N)c1C	x	x	0.059*
SMILES	Calb biofilm kill	ROMK mod	ROMK hit retest
COc1ccc(NC(=O)CSc2nnc(NC(=O)c3ccc(S(=O)(=O)N4CCOCC4)cc3)s2)cc1	13	0.52	x
COc1cc(OC)cc(C(=O)N[C@H](C(=O)Nc2ccc3c(c2)OCO3)C(C)C)c1	21	-0.28	x
Cc1cc(C(=O)NNS(=O)(=O)c2ccc(C(C)(C)C)cc2)nn1C(C)(C)C	19	-0.66	x
CN(c1ccccc1)S(=O)(=O)c1cccc(NC(=O)c2cncc(Br)c2)c1	12	x	x
CC(C)(C)OC(=O)C(C)(C)Sc1nnc(N)s1	14	x	x
Cc1ccc(C(C)C)c(OCC(=O)NN=C(CCl)CCl)c1	22	-4.6*	0.06*
COc1ccc(C(=O)/C=C/C(=O)N(CC(=O)NC2CCCCC2)Cc2cccs2)c(O)c1	6	-0.14	x
COCCCNS(=O)(=O)c1ccc2[nH]c(=O)[nH]c2c1	14	x	x
Cc1cc(Nc2ccccc2)nn1C(=O)c1ccc(Br)cc1	x	-0.32	x
CCOc1ccccc1N1CCN(C(=O)Nc2cccc(Cl)c2)CC1	x	-3.1*	0.073
COc1cc(-c2nc3cnccn3c2Nc2ccc(C(C)C)cc2)ccc1O	x	-2.2	x
NC(=O)C1CCN(CC(=O)Nc2ccccc2Sc2ccccc2)CC1	15	x	0.068*
COc1cc(C(=O)NCC(=O)OCCN2C(=O)c3ccccc3C2=O)cc(OC)c1OC	3	-0.77	x
COc1cccc(N2CC(O)=C(c3nc4ccccc4s3)C2=N)c1	14	3.3*	u
Cc1ccc(NC(=O)c2noc3c2CCc2ccccc2-3)cc1	x	0.8	x
CSc1ccc(-c2nc(O)c3cnccn23)cc1	8	-0.29	x
CCN(C(=O)Cn1c(=O)n(-c2cc(OC)c(OC)c(OC)c2)c(=O)c2ccccc21)c1cccc(C)c1	20	0.00023	x
N=c1n(CC(=O)c2ccc([N+](=O)[O-])cc2)c2ccccc2n1Cc1ccccc1	12	x	x
Cc1cc2nnc(SCC(=O)Nc3cccc(S(=O)(=O)N4CCOCC4)c3)n2c2ccccc12	16	x	0.082
COc1cccc(NC(=S)N2CCN(Cc3ccccc3)CC2)c1	20	-0.62	x
COc1ccc(CCCC(=O)NCc2ccccc2)cc1C	7	4*	0.088
COC(=O)/C(C#N)=C1/C=Cc2ccccc2N1	23	-0.67	x
CCOC(=O)C1CCCN(c2nc3ccccc3nc2C(C#N)C(=O)OC(C)COC)C1 (configuration not stated)	13	-0.14	0.071
C=C(C)CNC(=S)Nc1cccc(S(=O)(=O)NC2=NCCC2)c1	21	0.079	x
Cc1ccc2nc(-c3cccnc3)cc(C(=O)N3CCN(c4ccc([N+](=O)[O-])cc4)CC3)c2c1	10	0.42	x
SMILES	Calb biofilm kill	ROMK mod	ROMK hit retest
CCOC(=O)C1=C(c2ccccc2)Nc2ncnn2C1c1ccc(C(=O)O)cc1 (configuration not stated)	1	x	x
CCSc1nc2c(cnn2-c2ccccc2)c(=O)n1N	12	-0.089	x
CC(C)C(=O)NNC(=O)CN1CCN(c2nc(-c3ccccc3)cs2)CC1	7	0.22	x
O=C(O)c1ccc(COc2ccc(Cl)cc2)o1	x	x	u
C[C@H]1[C@H](C)CC[C@]2(C(=O)O)CC[C@]3(C)C(=CC[C@@H]4[C@@]5(C)CC[C@H](O)C(C)(C)[C@@H]5CC[C@]43C)[C@H]12	13	x	x
O=C1ON=C(c2ccc(Cl)cc2)/C1=C/c1ccc(O)cc1	17	-1.5	x
O=C(N/N=C/c1ccsc1)c1cc(-c2cccs2)nc2ccccc12	18	1.4	x
Cn1c(-[n+]2c(-c3ccccc3)cc(-c3ccccc3)cc2-c2ccccc2)nc2cc([N+](=O)[O-])ccc21	26	x	0.06*
CN1CCN(C(=O)c2ccc3c(c2)S(=O)(=O)c2ccccc2C3=O)CC1	-12	0.64	x
CS/C(Nc1cc(Cl)ccc1Cl)=C(/C#N)C(=O)c1ccco1	23	x	0.051*
CCN(CC)c1ccc(N=Cc2cc(Br)ccc2O)cc1	14	-5.6*	0.064*
OC(CNCc1ccc(Cl)cc1)C(F)(F)F (configuration not stated)	13	0.65	x
Cc1cccc(N2CCN(Cc3nc(-c4cccc(Oc5ccccc5)c4)oc3C)CC2)n1	16	0.34	x
Cc1ccc(C(=O)NC2CC3CCC(C2)N3Cc2ccco2)cc1 (configuration not stated)	16	x	x
COc1ccccc1NC(=O)CCSc1nnnn1C	x	x	0.074
CCOc1ccc(-c2nc(C#N)c(NCc3ccco3)o2)cc1	0	0.67*	0.086
CC1=C(C(=O)OCc2ccc(C)cc2)C(c2ccc(O)c([N+](=O)[O-])c2)NC(=O)N1 (configuration not stated)	-8	-0.023	x
CC(=O)c1ccc(N2CCN(C(=O)c3cccc(Oc4ccccc4)c3)CC2)cc1	10	-2	0.081

High-throughput results deposited in PubChem BioAssay by several laboratories.
